According to ChEMBL document CHEMBL2021897, “Synthesis and SAR of 1,3-thiazolyl thiophene and pyridine derivatives as potent, orally active and S1P₃-sparing S1P₁ agonists” (Bioorg Med Chem Lett, 2012):
Activity calls are given as the source filed them. The calls are words filed in the database; no cut-off is given here.

What was measured:
Rattus norvegicus [1] = assay: Immunosuppressive activity in LEW rat transplanted with spleen cells of WKAH rat assessed as inhibition of enlargement of draining popliteal lymph node at 1 mg/kg, po qd for 4 days; type: functional; conditions: for inhibition in vivo at 1 mg/kg: 96 h
Procedure, shortened: (§1)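 Spleen cells from WKAH rats were injected into the footpads of LEW rats to induce draining popliteal lymph node enlargement. Dosing was oral, once daily for four days from the day of cell injection (day 0). Lymph node weight was measured on day 4. Values are the mean of five rats; ID50 is derived from at least three doses.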

[2] = biological target: Sphingosine 1-phosphate receptor 1 (Homo sapiens, UniProt P21453); assay: Agonist activity at human S1P1 receptor by [S35]GTPgammaS binding assay; type: functional
Sequence of Sphingosine 1-phosphate receptor 1 (P21453 whole entry): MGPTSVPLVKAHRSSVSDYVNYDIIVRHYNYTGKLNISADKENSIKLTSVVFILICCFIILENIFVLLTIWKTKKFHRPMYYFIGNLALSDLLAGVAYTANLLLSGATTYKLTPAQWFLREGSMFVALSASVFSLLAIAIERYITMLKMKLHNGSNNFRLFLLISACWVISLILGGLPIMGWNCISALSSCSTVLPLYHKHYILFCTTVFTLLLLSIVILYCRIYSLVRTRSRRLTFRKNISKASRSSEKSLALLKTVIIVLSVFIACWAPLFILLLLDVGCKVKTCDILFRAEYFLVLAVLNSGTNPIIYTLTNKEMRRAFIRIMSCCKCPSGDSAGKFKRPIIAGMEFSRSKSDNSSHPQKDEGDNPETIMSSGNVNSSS
Procedure, shortened: (§2)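 GTPγS binding at human S1P1 and S1P3 receptors. EC50 is the mean of two experimental determinations.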

[3] = biological target: Sphingosine 1-phosphate receptor 3 (Homo sapiens, UniProt Q99500); assay: Agonist activity at human S1P3 receptor by [S35]GTPgammaS binding assay; type: functional; procedure, shortened: as §2
Sequence of Sphingosine 1-phosphate receptor 3 (Q99500 whole entry): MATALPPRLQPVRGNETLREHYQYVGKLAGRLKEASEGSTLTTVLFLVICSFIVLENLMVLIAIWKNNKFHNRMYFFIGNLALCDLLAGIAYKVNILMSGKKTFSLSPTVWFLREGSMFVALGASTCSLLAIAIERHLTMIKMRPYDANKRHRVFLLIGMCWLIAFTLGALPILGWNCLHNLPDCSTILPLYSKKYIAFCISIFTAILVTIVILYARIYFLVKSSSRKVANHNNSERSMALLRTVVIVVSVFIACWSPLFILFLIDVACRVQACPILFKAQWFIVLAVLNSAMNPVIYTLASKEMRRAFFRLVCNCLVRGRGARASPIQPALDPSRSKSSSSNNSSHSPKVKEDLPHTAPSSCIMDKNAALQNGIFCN

Homo sapiens = species: Homo sapiens; assay: Selectivity ratio of EC50 for human S1P3 receptor to EC50 for human S1P1 receptor
Rattus norvegicus [4] = assay: Immunosuppressive activity in po dosed LEW rat transplanted with spleen cells of WKAH rat assessed as inhibition of enlargement of draining popliteal lymph node administered qd for 4 days; type: functional; conditions: 96 h, read-out: ID50 (the source's name); procedure, shortened: as §1
[5] = biological target: T1, Peroxisome proliferator-activated receptor alpha (Homo sapiens) (UniProt Q07869); assay: Agonist activity at PPARalpha; type: functional
T1 sequence (whole entry): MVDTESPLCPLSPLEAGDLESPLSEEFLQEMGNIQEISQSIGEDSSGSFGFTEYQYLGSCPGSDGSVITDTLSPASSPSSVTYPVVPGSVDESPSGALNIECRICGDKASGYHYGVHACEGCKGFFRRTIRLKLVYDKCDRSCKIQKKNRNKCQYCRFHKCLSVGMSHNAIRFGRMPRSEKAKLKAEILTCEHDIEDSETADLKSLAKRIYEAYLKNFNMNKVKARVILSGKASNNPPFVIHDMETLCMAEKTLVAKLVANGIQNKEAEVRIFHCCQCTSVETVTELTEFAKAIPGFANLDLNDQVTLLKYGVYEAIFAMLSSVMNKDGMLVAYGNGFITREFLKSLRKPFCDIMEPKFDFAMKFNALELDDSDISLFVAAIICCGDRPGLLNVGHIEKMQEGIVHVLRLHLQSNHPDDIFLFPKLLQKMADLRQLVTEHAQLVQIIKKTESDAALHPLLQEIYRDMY

[6] = Stability of the compound in presence of enterobacteria from rat cecal contents under anaerobic condition at 3 to 30 uM after 48 hrs; type: ADME
Procedure, shortened: (§3)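 Compound solutions at 3.0 and 30 µM were exposed to anaerobic enterobacterial culture fluid from rat cecal contents or monkey feces, grown in prereduced PYF broth, with broth alone as control. Percent compound remaining was traced at 24 and 48 h.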

[7] = Clearance in Lewis rat at 1 mg/kg, iv; type: ADME, organism-based; parameters: dose 1 mg/kg, route intravenous; conditions: in vivo
Procedure, shortened: (§4)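 Single iv administration to Lewis rats at 1.0 mg/kg (n = 2) or cynomolgus monkeys at 0.5 mg/kg (n = 2), with clearance and volume of distribution derived.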

[8] = Clearance in cynomolgus monkey at 0.5 mg/kg, iv; type: ADME, organism-based, Macaca fascicularis; parameters: dose 0.5 mg/kg, route intravenous; conditions: in vivo; procedure, shortened: as §4
[9] = Stability of the compound in presence of enterobacteria from monkey feces contents under anaerobic condition at 3 to 30 uM after 48 hrs; type: ADME, tissue-based; procedure, shortened: as §3
[10] = Stability of the compound in presence of enterobacteria from rat cecal contents under anaerobic condition at 3 to 30 uM after 24 hrs; type: ADME; procedure, shortened: as §3
[11] = Half life in cynomolgus monkey at 1 mg/kg, po; type: ADME, organism-based, Macaca fascicularis; parameters: dose 1 mg/kg, route oral; conditions: in vivo
Procedure, shortened: (§5)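 Single oral dose in Lewis rats (n = 4) or cynomolgus monkeys (n = 2), with plasma parameters derived. Bioavailability was calculated against iv dosing at 1.0 mg/kg in rats (n = 2) and 0.5 mg/kg in monkeys (n = 2).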

[12] = Oral bioavailability in Lewis rat at 3 mg/kg; type: ADME, organism-based; conditions: in vivo; procedure, shortened: as §5
[13] = AUC (0 to infinity) in Lewis rat at 3 mg/kg, po; type: ADME, organism-based; parameters: dose 3 mg/kg, route oral, time infinity; conditions: plasma; procedure, shortened: as §5
[14] = AUC (0 to infinity) in cynomolgus monkey at 1 mg/kg, po; type: ADME, organism-based, Macaca fascicularis; parameters: time infinity, dose 1 mg/kg, route oral; conditions: plasma; procedure, shortened: as §5
[15] = Stability of the compound in presence of enterobacteria from monkey feces contents under anaerobic condition at 3 to 30 uM after 24 hrs; type: ADME, tissue-based; procedure, shortened: as §3
[16] = Volume of distribution in Lewis rat at 1 mg/kg, iv; type: ADME, organism-based; parameters: dose 1 mg/kg, route intravenous; conditions: in vivo; procedure, shortened: as §4
[17] = Cmax in Lewis rat at 3 mg/kg, po; type: ADME, organism-based; parameters: dose 3 mg/kg, route oral; conditions: in vivo; procedure, shortened: as §5
[18] = Oral bioavailability in cynomolgus monkey at 1 mg/kg; type: ADME, organism-based, Macaca fascicularis; conditions: in vivo; procedure, shortened: as §5
[19] = Half life in Lewis rat at 3 mg/kg, po; type: ADME, organism-based; parameters: dose 3 mg/kg, route oral; conditions: in vivo; procedure, shortened: as §5
[20] = Cmax in cynomolgus monkey at 1 mg/kg, po; type: ADME, organism-based, Macaca fascicularis; parameters: dose 1 mg/kg, route oral; conditions: in vivo; procedure, shortened: as §5
[21] = Tmax in cynomolgus monkey at 1 mg/kg, po; type: ADME, organism-based, Macaca fascicularis; parameters: dose 1 mg/kg, route oral; conditions: in vivo; procedure, shortened: as §5
[22] = Tmax in Lewis rat at 3 mg/kg, po; type: ADME, organism-based; parameters: dose 3 mg/kg, route oral; conditions: in vivo; procedure, shortened: as §5
[23] = Volume of distribution in cynomolgus monkey at 0.5 mg/kg, iv; type: ADME, organism-based, Macaca fascicularis; parameters: dose 0.5 mg/kg, route intravenous; conditions: in vivo; procedure, shortened: as §4
Rattus norvegicus [24] = assay: Drug metabolism in po dosed rat plasma assessed as formation of 4-phenoxy benzoic acid; type: ADME, organism-based; conditions: in vivo
[25] = Half life in cynomolgus monkey at 0.5 mg/kg, po; type: ADME, organism-based, Macaca fascicularis; parameters: dose 0.5 mg/kg, route oral; conditions: in vivo; procedure, shortened: as §5
[26] = Cmax in cynomolgus monkey at 0.5 mg/kg, po; type: ADME, organism-based, Macaca fascicularis; parameters: dose 0.5 mg/kg, route oral; conditions: in vivo; procedure, shortened: as §5
[27] = Oral bioavailability in cynomolgus monkey at 0.5 mg/kg; type: ADME, organism-based, Macaca fascicularis; conditions: in vivo; procedure, shortened: as §5
[28] = Tmax in cynomolgus monkey at 0.5 mg/kg, po; type: ADME, organism-based, Macaca fascicularis; parameters: dose 0.5 mg/kg, route oral; conditions: in vivo; procedure, shortened: as §5
[29] = AUC (0 to infinity) in cynomolgus monkey at 0.5 mg/kg, po; type: ADME, organism-based, Macaca fascicularis; parameters: time infinity, dose 0.5 mg/kg, route oral; conditions: plasma; procedure, shortened: as §5

SMILES	inhibition in vivo at 1 mg/kg (Rattus norvegicus [1]) [%]	EC50 [2] [nM]	EC50 [3] [nM]	ED50 (Rattus norvegicus [4]) [mg/kg]	further results
CCc1nc(CN2CC(C(=O)O)C2)ccc1-c1cnc(-c2ccc(OC(C)C)c(C)c2)s1	17	2.8	> 20000	–	–
CCc1cc(CN2CC(C(=O)O)C2)sc1-c1ncc(-c2ccc(Oc3ccccc3)cc2)s1	42	4.5	> 20000	–	Ratio EC50 (Homo sapiens): > 4400
CCc1cc(CN2CC(C(=O)O)C2)sc1-c1ncc(-c2ccc(OC(C)C)cc2)s1	52	10	> 20000	–	–
CCc1cc(CN2CC(C(=O)O)C2)sc1-c1cnc(-c2ccc(Oc3ccccc3)cc2)s1	25	35	> 20000	–	–
CCc1cc(CN2CC(C(=O)O)C2)sc1-c1ncc(-c2ccc(C(C)C)c(C)c2)s1	–	3.5	> 20000	1.07	–
CCc1cc(CN2CC(C(=O)O)C2)sc1-c1ncc(-c2ccc(OC(C)C)c(Cl)c2)s1	54	3.2	> 20000	–	–
O=C(O)c1ccc(Oc2ccccc2)cc1	–	–	–	–	Activity [5]: Active
CCc1cc(CN2CC(C(=O)O)C2)sc1-c1ncc(-c2ccc(OC(C)C)c(C(C)C)c2)s1	–	1.3	> 20000	0.53	–
CCc1cc(CN2CC(C(=O)O)C2)sc1-c1ncc(-c2ccc(O[C@H](C)CC)c(C)c2)s1	27	8	> 20000	–	–
CCc1cc(CN2CC(C(=O)O)C2)sc1-c1ncc(-c2ccc(O[C@@H](C)CC)c(C)c2)s1	–	6	> 20000	0.32	–
CCc1cc(CN2CC(C(=O)O)C2)sc1-c1cc(-c2ccc(Oc3ccccc3)cc2)on1	2	22	> 20000	–	–
CCc1cc(CN2CC(C(=O)O)C2)sc1-c1ncc(-c2ccc(OC(C)C)c(C)c2)s1	–	3.4	> 20000	0.07	Stability [6]: Stable; clearance [7]: 6.72 mL/min/kg; clearance [8]: 2 mL/min/kg; Stability [9]: Stable; Stability [10]: Stable; half-life [11]: 7.2 h; bioavailability [12]: 70.6%; AUC(0-inf) [13]: 5140 ng·h/mL; AUC(0-inf) [14]: 8690 ng·h/mL; Stability [15]: Stable; Vd [16]: 5.37 L/kg; Cmax [17]: 340 ng/mL; bioavailability [18]: > 90%; half-life [19]: 11.5 h; Cmax [20]: 630 ng/mL; Tmax [21]: 4 h; Tmax [22]: 5 h; Vd [23]: 0.89 L/kg
CCc1nc(CN2CC(C(=O)O)C2)ccc1-c1cnc(-c2ccc(CC(C)C)c(C)c2)s1	–	4.1	> 20000	0.64	–
CCc1cc(-c2ncc(-c3ccc(CN4CC(C(=O)O)C4)nc3CC)s2)ccc1CC(C)C	–	5.4	> 20000	0.74	–
CCCc1cc(-c2cnc(-c3sc(CN4CC(C(=O)O)C4)cc3CC)s2)ccc1OC(C)C	73	1.1	400	–	–
CCc1cc(CN2CC(C(=O)O)C2)sc1-c1noc(-c2ccc(Oc3ccccc3)cc2)n1	–	–	> 20000	0.41	Stability [6]: Unstable; Stability [9]: Unstable; Stability [10]: Unstable; Stability [15]: Unstable; Drug metabolism (Rattus norvegicus [24]): Active
CCc1cc(CN2CC(C(=O)O)C2)sc1-c1cnc(-c2ccc(OC(C)C)c(C)c2)s1	–	11	> 20000	0.19	–
CCc1cc(CN2CC(C(=O)O)C2)sc1-c1cc(-c2ccc(Oc3ccccc3)cc2)no1	–	15	> 20000	–	inhibition (Rattus norvegicus [1]): inactive
CCc1cc(CN2CC(C(=O)O)C2)sc1-c1ncc(-c2ccc(Oc3ccccc3)cc2)o1	–	90	> 20000	–	–
CCc1cc(-c2cnc(-c3ccc(CN4CC(C(=O)O)C4)nc3CC)s2)ccc1OC(C)C	–	4	> 20000	0.49	clearance [8]: 1.75 mL/min/kg; half-life [25]: 16.7 h; Cmax [26]: 150 ng/mL; bioavailability [27]: 75.4%; Tmax [28]: 5 h; AUC(0-inf) [29]: 3730 ng·h/mL; Vd [23]: 1.46 L/kg
CCc1cc(CN2CC(C(=O)O)C2)sc1-c1nnc(-c2ccc(Oc3ccccc3)cc2)s1	–	25	> 20000	–	inhibition (Rattus norvegicus [1]): inactive
CCc1cc(-c2cnc(-c3sc(CN4CC(C(=O)O)C4)cc3CC)s2)ccc1OC(C)C	–	3.4	> 20000	0.16	–
CCc1nc(CN2CC(C(=O)O)C2)ccc1-c1ncc(-c2ccc(OC(C)C)c(C)c2)s1	39	5.5	> 20000	–	–
CCc1cc(CN2CC(C(=O)O)C2)sc1-c1cnc(-c2ccc(Oc3ccccc3)cc2)o1	–	300	> 20000	–	–
CCc1cc(CN2CC(C(=O)O)C2)sc1-c1ncc(-c2ccc(OC(C)C)c(F)c2)s1	–	5.8	> 20000	0.48	–
CCc1cc(CN2CC(C(=O)O)C2)sc1-c1nnc(-c2ccc(Oc3ccccc3)cc2)o1	–	54	> 20000	–	–
